Article PMC3390648 (The Journal of Biological Chemistry, 2012)

Experiments:
Format in all cases: cell-based, Saccharomyces cerevisiae
Pol12 = assay: Immunoprecipitation and immunoblotting, Pol12; conditions: diploid yeast, anti-HA beads, native cell extracts, immunoblotting
yeast cells = assay: Tetrad analysis, colony formation and growth of yeast cells; conditions: tetrad analysis of meiotic progeny of heterozygous diploid, rich medium YPD
How it was run: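 Heterozygous diploids, each carrying one wild-type POL1 copy and one mutant pol1 allele (C-terminal truncation or point mutant), were sporulated. Meiotic progeny were scored by tetrad analysis for germination and colony growth. Medium was rich YPD: 1% yeast extract, 2% peptone, 40 μg/ml adenine, 2% glucose as sole carbon source.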

B subunit Pol12 = assay: Immunoprecipitation from yeast extracts and mass spectrometry, B subunit; conditions: diploid yeast, anti-Myc beads, spectral counts
How it was run: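 Diploid strains grown asynchronously in YPD (1% yeast extract, 2% peptone, 40 μg/ml adenine, 2% glucose). Extracts made from 250 ml mid-log culture (2.5 × 10^9 cells) with 100 mM potassium acetate, then Benzonase-digested (800 units, 30 min, 4 °C). Tagged protein immunoprecipitated on anti-Myc (9E10) magnetic beads. Eluate run 1 cm into SDS gel, cut into 10 bands, trypsin-digested, and analysed by mass spectrometry.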

[1] = system: other replisome components; assay: Immunoprecipitation and immunoblotting, replisome components; conditions: diploid yeast, anti-HA beads, native cell extracts, immunoblotting; relative to wild-type Pol1
primase [2] = assay: Immunoprecipitation from yeast extracts and mass spectrometry, primase; conditions: diploid yeast, anti-Myc beads, spectral counts
How it was run: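 Asynchronous diploid cultures were grown in YPD. Extracts were made from 250 ml of mid-log cells (2.5 × 10^9) with 100 mM potassium acetate. DNA was digested with 800 units of Benzonase for 30 min at 4 °C before capture on 9E10 magnetic beads. Each sample was run 1 cm into an SDS gel, cut into 10 bands, trypsin-digested and analysed by mass spectrometry.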

[3] = system: S phase checkpoint pathway (Mec1); assay: Dependence of viability on S phase checkpoint
primase [4] = assay: Immunoprecipitation and immunoblotting, primase; conditions: diploid yeast, anti-HA beads, immunoblotting

B1: Pol1 1–1452: Pol1 allele with the sequence encoding the last 16 amino acids removed (protein)
chain: MSSKSEKLEKLRKLQAARNGTSIDDYEGDESDGDRIYDEIDEKEYRARKRQELLHDDFVVDDDGVGYVDRGVEEDWREVDNSSSDEDTGNLASKDSKRKKNIKREKDHQITDMLRTQHSKSTLLAHAKKSQKKSIPIDNFDDILGEFESGEVEKPNILLPSKLRENLNSSPTSEFKSSIKRVNGNDESSHDAGISKKVKIDPDSSTDKYLEIESSPLKLQSRKLRYANDVQDLLDDVENSPVVATKRQNVLQDTLLANPPSAQSLADEEDDEDSDEDIILKRRTMRSVTTTRRVNIDSRSNPSTSPFVTAPGTPIGIKGLTPSKSLQSNTDVATLAVNVKKEDVVDPETDTFQMFWLDYCEVNNTLILFGKVKLKDDNCVSAMVQINGLCRELFFLPREGKTPTDIHEEIIPLLMDKYGLDNIRAKPQKMKYSFELPDIPSESDYLKVLLPYQTPKSSRDTIPSDLSSDTFYHVFGGNSNIFESFVIQNRIMGPCWLDIKGADFNSIRNASHCAVEVSVDKPQNITPTTTKTMPNLRCLSLSIQTLMNPKENKQEIVSITLSAYRNISLDSPIPENIKPDDLCTLVRPPQSTSFPLGLAALAKQKLPGRVRLFNNEKAMLSCFCAMLKVEDPDVIIGHRLQNVYLDVLAHRMHDLNIPTFSSIGRRLRRTWPEKFGRGNSNMNHFFISDICSGRLICDIANEMGQSLTPKCQSWDLSEMYQVTCEKEHKPLDIDYQNPQYQNDVNSMTMALQENITNCMISAEVSYRIQLLTLTKQLTNLAGNAWAQTLGGTRAGRNEYILLHEFSRNGFIVPDKEGNRSRAQKQRQNEENADAPVNSKKAKYQGGLVFEPEKGLHKNYVLVMDFNSLYPSIIQEFNICFTTVDRNKEDIDELPSVPPSEVDQGVLPRLLANLVDRRREVKKVMKTETDPHKRVQCDIRQQALKLTANSMYGCLGYVNSRFYAKPLAMLVTNKGREILMNTRQLAESMNLLVVYGDTDSVMIDTGCDNYADAIKIGLGFKRLVNERYRLLEIDIDNVFKKLLLHAKKKYAALTVNLDKNGNGTTVLEVKGLDMKRREFCPLSRDVSIHVLNTILSDKDPEEALQEVYDYLEDIRIKVETNNIRIDKYKINMKLSKDPKAYPGGKNMPAVQVALRMRKAGRVVKAGSVITFVITKQDEIDNAADTPALSVAERAHALNEVMIKSNNLIPDPQYYLEKQIFAPVERLLERIDSFNVVRLSEALGLDSKKYFRREGGNNNGEDINNLQPLETTITDVERFKDTVTLELSCPSCDKRFPFGGIVSSNYYRVSYNGLQCKHCEQLFTPLQLTSQIEHSIRAHISLYYAGWLQCDDSTCGIVTRQVSVFGKRCLNDGCTGVMRYKYSDKQLYNQLLYFDSLFDCEKNKKQELKPIYLPDDLDYPKEQLTESSIKALTEQNRELMETGRSVVQKYLNDC
modifications: left off: 9MYC, end not stated, kept
Pol12
  association with Pol12: all associated equally well with Pol12
Yeast cells
  colony formation / viability and growth: not able to form colonies
B subunit Pol12
  association with B subunit Pol12: as efficiently as wild-type Pol1

B2: Pol1-F1463A (protein)
chain: MSSKSEKLEKLRKLQAARNGTSIDDYEGDESDGDRIYDEIDEKEYRARKRQELLHDDFVVDDDGVGYVDRGVEEDWREVDNSSSDEDTGNLASKDSKRKKNIKREKDHQITDMLRTQHSKSTLLAHAKKSQKKSIPIDNFDDILGEFESGEVEKPNILLPSKLRENLNSSPTSEFKSSIKRVNGNDESSHDAGISKKVKIDPDSSTDKYLEIESSPLKLQSRKLRYANDVQDLLDDVENSPVVATKRQNVLQDTLLANPPSAQSLADEEDDEDSDEDIILKRRTMRSVTTTRRVNIDSRSNPSTSPFVTAPGTPIGIKGLTPSKSLQSNTDVATLAVNVKKEDVVDPETDTFQMFWLDYCEVNNTLILFGKVKLKDDNCVSAMVQINGLCRELFFLPREGKTPTDIHEEIIPLLMDKYGLDNIRAKPQKMKYSFELPDIPSESDYLKVLLPYQTPKSSRDTIPSDLSSDTFYHVFGGNSNIFESFVIQNRIMGPCWLDIKGADFNSIRNASHCAVEVSVDKPQNITPTTTKTMPNLRCLSLSIQTLMNPKENKQEIVSITLSAYRNISLDSPIPENIKPDDLCTLVRPPQSTSFPLGLAALAKQKLPGRVRLFNNEKAMLSCFCAMLKVEDPDVIIGHRLQNVYLDVLAHRMHDLNIPTFSSIGRRLRRTWPEKFGRGNSNMNHFFISDICSGRLICDIANEMGQSLTPKCQSWDLSEMYQVTCEKEHKPLDIDYQNPQYQNDVNSMTMALQENITNCMISAEVSYRIQLLTLTKQLTNLAGNAWAQTLGGTRAGRNEYILLHEFSRNGFIVPDKEGNRSRAQKQRQNEENADAPVNSKKAKYQGGLVFEPEKGLHKNYVLVMDFNSLYPSIIQEFNICFTTVDRNKEDIDELPSVPPSEVDQGVLPRLLANLVDRRREVKKVMKTETDPHKRVQCDIRQQALKLTANSMYGCLGYVNSRFYAKPLAMLVTNKGREILMNTRQLAESMNLLVVYGDTDSVMIDTGCDNYADAIKIGLGFKRLVNERYRLLEIDIDNVFKKLLLHAKKKYAALTVNLDKNGNGTTVLEVKGLDMKRREFCPLSRDVSIHVLNTILSDKDPEEALQEVYDYLEDIRIKVETNNIRIDKYKINMKLSKDPKAYPGGKNMPAVQVALRMRKAGRVVKAGSVITFVITKQDEIDNAADTPALSVAERAHALNEVMIKSNNLIPDPQYYLEKQIFAPVERLLERIDSFNVVRLSEALGLDSKKYFRREGGNNNGEDINNLQPLETTITDVERFKDTVTLELSCPSCDKRFPFGGIVSSNYYRVSYNGLQCKHCEQLFTPLQLTSQIEHSIRAHISLYYAGWLQCDDSTCGIVTRQVSVFGKRCLNDGCTGVMRYKYSDKQLYNQLLYFDSLFDCEKNKKQELKPIYLPDDLDYPKEQLTESSIKALTEQNRELMETGRSVVQKYLNDCGRRYVDMTSIADFMLN
modifications: left off: 9MYC, end not stated, kept
[1]
  co-purification with other replisome components: slightly weaker than for wild-type Pol1
Primase [2]
  co-purification with primase: neither of the mutated alleles of Pol1 co-purified with primase
[3]; Mec1 and Rad53, data not shown
  dependence for survival on checkpoint kinases: dependence for survival on the checkpoint kinases Mec1 and Rad53
[3]; pol1-F1463A combined with mec1Δ (SML1 deleted)
  survival in combination with mec1Δ: die after a couple of rounds of cell division
[3]; sml1Δ mec1Δ background
  dependence of viability on checkpoint kinase: completely dependent upon the Mec1 checkpoint kinase
Pol12
  association with Pol12: all associated equally well with Pol12
Primase [4]; native extracts
  interaction with primase, native cell extracts: neither of the mutated forms interacted with primase
Primase [4]; cells treated with 1% formaldehyde, 25 min, 24 °C
  interaction with primase, formaldehyde-treated cells: neither of the mutated forms interacted with primase
B subunit Pol12
  association with B subunit Pol12: as efficiently as wild-type Pol1
